Source: ChEMBL document CHEMBL5338796, “Discovery of a Selective and Orally Bioavailable FGFR2 Degrader for Treating Gastric Cancer” (J Med Chem, 2023)
Calls of active or inactive are those of the source. The rule behind the calls is not given here.

Key:
[1] = molecular target: Fibroblast growth factor receptor (Homo sapiens) (UniProt P22607+P11362+P22455+P21802); assay: Induction of FGFR degradation in human KATO III stomach cancer cell line assessed as reduction in PLCgamma phosphorylation at 50 nM measured for 6 hrs; assay type: cell-based
Summary of the method: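 KATO III cells incubated 6 h with 50 nM compound, then stimulated with FGF1 for 10 min; pFGFR, pPLCγ1 (Tyr783) and pFRS2α immunoblotted.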

SNU-16 [2] = assay: Antitumor activity against human SNU-16 cells xenografted in BALB/c nude mouse assessed as reduction in PLCgamma phosphorylation in tumor at 20 mg/kg, po measured at 4 hrs; assay type: functional, organism-based
Summary of the method: (§1)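 Female BALB/c nude mice, 5 weeks old (20–22 g), s.c. right-flank SNU-16 implants, randomized by body weight into groups (n = 5) once tumours reached 50–100 mm3. Dosing 20 mg/kg/day intragastric in 0.5% CMC-Na for 15 d; vehicle controls. Tumour width and length measured every 2 days; tumours harvested 4 h after last dose and lysates immunoblotted for pFGFR, FGFR2, pPLCγ, pErk.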

[3] = molecular target: T1, Protein cereblon/Fibroblast growth factor receptor 2 (Homo sapiens, UniProt P21802+Q96SW2); assay: PROTAC activity at CRBN/FGFR2 in human KATO III stomach cancer cell line assessed as FGFR2 degradation by measuring FGFR2 expression level at 100 to 500 nM measured for 6 hrs by Western blotting analysis; assay type: cell-based; settings: dose 100-500 nM
T1 sequence (P21802 22-821 limits assumed): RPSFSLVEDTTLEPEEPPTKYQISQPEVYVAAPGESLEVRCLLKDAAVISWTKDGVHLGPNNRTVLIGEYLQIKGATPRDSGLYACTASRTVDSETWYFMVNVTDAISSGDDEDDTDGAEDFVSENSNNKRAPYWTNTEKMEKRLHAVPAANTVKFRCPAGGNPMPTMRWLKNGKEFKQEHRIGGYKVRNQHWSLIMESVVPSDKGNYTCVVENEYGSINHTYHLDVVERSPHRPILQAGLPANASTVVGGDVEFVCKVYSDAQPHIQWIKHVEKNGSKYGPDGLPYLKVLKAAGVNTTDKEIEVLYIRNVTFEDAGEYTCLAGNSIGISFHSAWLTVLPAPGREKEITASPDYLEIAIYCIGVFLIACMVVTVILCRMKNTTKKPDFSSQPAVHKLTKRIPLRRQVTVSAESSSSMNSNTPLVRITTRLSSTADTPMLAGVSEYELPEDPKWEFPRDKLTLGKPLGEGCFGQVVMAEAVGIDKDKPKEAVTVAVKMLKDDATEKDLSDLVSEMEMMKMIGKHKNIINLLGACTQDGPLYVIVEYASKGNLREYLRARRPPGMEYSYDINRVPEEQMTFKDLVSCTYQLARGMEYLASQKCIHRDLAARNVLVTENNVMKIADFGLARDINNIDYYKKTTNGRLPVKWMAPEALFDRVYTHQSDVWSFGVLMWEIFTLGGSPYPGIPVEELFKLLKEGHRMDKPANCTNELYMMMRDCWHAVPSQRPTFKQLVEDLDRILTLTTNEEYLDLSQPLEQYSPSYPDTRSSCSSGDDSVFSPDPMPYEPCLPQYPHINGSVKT
T1 sequence (Q96SW2 whole entry partner): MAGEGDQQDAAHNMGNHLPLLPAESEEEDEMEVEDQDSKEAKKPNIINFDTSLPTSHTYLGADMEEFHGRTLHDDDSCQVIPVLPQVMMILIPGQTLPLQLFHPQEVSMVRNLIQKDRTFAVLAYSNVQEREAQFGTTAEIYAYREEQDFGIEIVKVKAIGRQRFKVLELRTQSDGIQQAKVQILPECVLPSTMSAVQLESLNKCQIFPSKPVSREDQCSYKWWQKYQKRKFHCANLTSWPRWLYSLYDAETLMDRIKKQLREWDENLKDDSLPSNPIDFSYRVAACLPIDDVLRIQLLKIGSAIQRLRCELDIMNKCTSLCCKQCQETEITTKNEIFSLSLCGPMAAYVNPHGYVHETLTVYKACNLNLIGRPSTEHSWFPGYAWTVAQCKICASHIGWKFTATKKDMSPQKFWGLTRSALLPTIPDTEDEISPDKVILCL
Summary of the method: (§2)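 KATO III cells treated 6 h across 0.5–10,000 nM (DMSO stock, final DMSO below 0.5%); FGFR2 immunoblotted, quantified as FGFR2/β-actin ratio normalized to DMSO-treated cells, three independent biological experiments; DC50 and Dmax derived from the curve.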

[4] = molecular target: T1, Protein cereblon/Fibroblast growth factor receptor 2; assay: PROTAC activity at CRBN/FGFR2 in human KATO III stomach cancer cell line assessed as FGFR2 degradation by measuring maximum efficacy at 0.5 to 10000 nM measured for 6 hrs by Western blotting analysis relative to control; assay type: cell-based; settings: dose 0.5-10000 nM
Summary of the method: (§3)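 KATO III cells treated for 6 h at the stated concentrations, added from 10 mM DMSO stocks (final DMSO below 0.5%). Cells were washed with PBS and lysed in 2× loading buffer, then run on SDS-PAGE and blotted to PVDF. Anti-FGFR2 was applied overnight at 4 °C, with ECL detection. FGFR2 was expressed as FGFR2/β-actin, normalized to DMSO-treated cells, from three independent biological experiments.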

[5] = molecular target: T1, Protein cereblon/Fibroblast growth factor receptor 2; assay: PROTAC activity at CRBN/FGFR2 in human KATO III stomach cancer cell line assessed as FGFR2 degradation by measuring FGFR2 expression level at 100 nM measured after 12 hrs by Western blotting analysis relative to control; assay type: cell-based
Summary of the method: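 Time course in KATO III cells: FGFR2/β-actin by Western blot at successive treatment times, normalized to DMSO control.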

[6] = molecular target: T1, Protein cereblon/Fibroblast growth factor receptor 2; assay: PROTAC activity at CRBN/FGFR2 in human KATO III stomach cancer cell line assessed as FGFR2 degradation by measuring FGFR2 expression level at 0.5 to 100 nM measured for 6 hrs by Western blotting analysis; assay type: cell-based; settings: dose 0.5-100 nM; summary of the method: as §2
[7] = molecular target: Tyrosine-protein kinase ABL1 (Homo sapiens) (UniProt P00519); assay: Inhibition of human ABL1 at 1000 nM by KINOMEscan analysis relative to control
Chain of Tyrosine-protein kinase ABL1 (Homo sapiens) (P00519 whole entry): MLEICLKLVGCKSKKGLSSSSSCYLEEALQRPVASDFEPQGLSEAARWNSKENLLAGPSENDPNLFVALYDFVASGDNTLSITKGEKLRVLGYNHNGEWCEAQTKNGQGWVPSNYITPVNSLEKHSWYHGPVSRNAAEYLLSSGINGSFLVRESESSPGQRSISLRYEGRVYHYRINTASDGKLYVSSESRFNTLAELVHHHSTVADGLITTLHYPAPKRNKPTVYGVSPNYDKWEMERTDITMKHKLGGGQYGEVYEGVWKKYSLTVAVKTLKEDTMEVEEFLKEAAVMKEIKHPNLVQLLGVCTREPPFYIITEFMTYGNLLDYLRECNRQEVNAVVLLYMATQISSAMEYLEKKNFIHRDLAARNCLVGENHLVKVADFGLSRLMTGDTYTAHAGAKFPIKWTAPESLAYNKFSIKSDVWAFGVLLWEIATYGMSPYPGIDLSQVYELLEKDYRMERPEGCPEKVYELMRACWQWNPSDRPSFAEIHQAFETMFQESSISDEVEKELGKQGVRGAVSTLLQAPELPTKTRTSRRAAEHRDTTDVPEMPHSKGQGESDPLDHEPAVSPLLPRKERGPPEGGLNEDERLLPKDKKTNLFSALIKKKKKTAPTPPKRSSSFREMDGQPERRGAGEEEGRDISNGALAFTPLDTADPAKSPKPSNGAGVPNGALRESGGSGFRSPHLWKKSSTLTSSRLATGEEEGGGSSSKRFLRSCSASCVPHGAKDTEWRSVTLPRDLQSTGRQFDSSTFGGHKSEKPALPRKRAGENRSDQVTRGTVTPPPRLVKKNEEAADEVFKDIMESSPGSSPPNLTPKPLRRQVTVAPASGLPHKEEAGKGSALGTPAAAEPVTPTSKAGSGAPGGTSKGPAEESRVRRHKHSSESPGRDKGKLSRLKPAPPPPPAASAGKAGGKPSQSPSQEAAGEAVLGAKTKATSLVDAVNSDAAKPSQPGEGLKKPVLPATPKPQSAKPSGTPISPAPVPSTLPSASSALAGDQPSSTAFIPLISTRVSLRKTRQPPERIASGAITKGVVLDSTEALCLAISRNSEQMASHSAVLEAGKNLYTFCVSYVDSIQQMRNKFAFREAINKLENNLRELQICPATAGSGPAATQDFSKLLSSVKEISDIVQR

[8] = molecular target: T1, Protein cereblon/Fibroblast growth factor receptor 2; assay: PROTAC activity at CRBN/FGFR2 in human KATO III stomach cancer cell line at 100 nM measured for 6 hrs by Western blot analysis relative to control; assay type: cell-based; summary of the method: as §3
[9] = molecular target: Fibroblast growth factor receptor 1 (Homo sapiens) (UniProt P11362); assay: Induction of FGFR1 degradation in human NCI-H1581 cells at 100 nM measured for 6 hrs Western blot analysis relative to control; assay type: cell-based
Chain of Fibroblast growth factor receptor 1 (Homo sapiens) (P11362 22-822 limits assumed): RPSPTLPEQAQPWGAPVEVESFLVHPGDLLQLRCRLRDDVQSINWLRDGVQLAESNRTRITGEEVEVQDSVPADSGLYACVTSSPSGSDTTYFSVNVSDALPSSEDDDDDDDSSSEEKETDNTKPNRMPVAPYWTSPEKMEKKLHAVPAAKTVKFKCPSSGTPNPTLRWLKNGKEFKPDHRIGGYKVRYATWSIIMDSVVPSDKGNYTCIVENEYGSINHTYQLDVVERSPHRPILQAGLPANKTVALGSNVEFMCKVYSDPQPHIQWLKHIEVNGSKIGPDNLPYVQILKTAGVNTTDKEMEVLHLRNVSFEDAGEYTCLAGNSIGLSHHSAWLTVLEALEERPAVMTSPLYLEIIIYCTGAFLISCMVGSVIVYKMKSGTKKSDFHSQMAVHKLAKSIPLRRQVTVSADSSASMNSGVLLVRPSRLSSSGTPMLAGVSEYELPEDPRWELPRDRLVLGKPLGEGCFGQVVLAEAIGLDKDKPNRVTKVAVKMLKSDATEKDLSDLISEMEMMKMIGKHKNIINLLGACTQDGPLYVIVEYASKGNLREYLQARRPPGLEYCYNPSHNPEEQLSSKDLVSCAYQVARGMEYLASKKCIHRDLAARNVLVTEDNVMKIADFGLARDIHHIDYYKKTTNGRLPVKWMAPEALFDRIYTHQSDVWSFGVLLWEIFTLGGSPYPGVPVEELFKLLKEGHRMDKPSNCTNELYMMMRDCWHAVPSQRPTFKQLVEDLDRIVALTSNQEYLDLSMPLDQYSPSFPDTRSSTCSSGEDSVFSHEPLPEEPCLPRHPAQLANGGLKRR
Summary of the method: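 NCI-H1581 (FGFR1), MCF7 (FGFR3) and Huh7 (FGFR4) cells, which endogenously express the isoforms, treated with 100 nM for 6 h; isoform levels by Western blot against β-actin, three biologically independent experiments.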

[10] = molecular target: T1, Protein cereblon/Fibroblast growth factor receptor 2; assay: PROTAC activity at CRBN/FGFR2 in human KATO III stomach cancer cell line assessed as FGFR2 degradation measured for 6 hrs in presence of bortezomib by immunoblot analysis; assay type: cell-based
Summary of the method: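 KATO III cells were pretreated with 1 μM proteasome inhibitor (MG132 or bortezomib), then exposed to degrader at 100 nM for 6 h. FGFR2 was read by immunoblot against β-actin loading, with ECL detection.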

[11] = molecular target: T1, Protein cereblon/Fibroblast growth factor receptor 2; assay: PROTAC activity at CRBN/FGFR2 in human KATO III stomach cancer cell line membrane assessed as reduction in membrane bound FGFR2 at 100 nM measured for 6 hrs by flow cytometry analysis; assay type: cell membranes
Summary of the method: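 Approx. 2 × 10^6 KATO III cells were treated 6 h at 100 nM. They were washed in cold PBS and stained with anti-FGFR2 (1:100, 4 °C, 1 h), then with Alexa Fluor 488 secondary (1:500, 4 °C, 1 h). Surface FGFR2 was read by flow cytometry on at least 100,000 events, with 488 nm excitation and FITC detection at 519 nm.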

[12] = Half life in Sprague-Dawley rat at 3 mg/kg, iv measured at 0.083 to 24 hrs by LC-MS/MS analysis; assay type: ADME, organism-based; settings: in vivo, time 0.083-24 hrs
Summary of the method: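 Male Sprague Dawley rats, single dose i.v. 3 mg/kg or p.o. 20 mg/kg in 10% Solutol, 85% (10% HP-β-CD in saline), 5% DMSO, pH adjusted to 9–10.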

[13] = Toxicity in ICR mouse assessed as change in liver weight at 20 mg/kg, po measured for 30 days; assay type: organism-based; settings: in vivo, 720 h, time 30 day
Summary of the method: (§4)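 ICR mice (n = 6) were dosed orally at 20 mg/kg/day for 30 days, alongside vehicle-treated controls. Mortality and clinical signs were checked daily. At the end, body and organ weights were recorded. Heart, liver, spleen, lung and kidney were examined by hematoxylin and eosin staining.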

[14] = Toxicity in ICR mouse assessed as change in lung weight at 20 mg/kg, po measured for 30 days; assay type: organism-based; settings: in vivo, 720 h, time 30 day; summary of the method: as §4
[15] = Toxicity in ICR mouse assessed as change in kidney weight at 20 mg/kg, po measured for 30 days; assay type: organism-based; settings: in vivo, 720 h, time 30 day; summary of the method: as §4
[16] = Hepatotoxicity in ICR mouse assessed as effect on AST level at 20 mg/kg, po measured for 30 days; assay type: toxicity, organism-based; settings: in vivo, 720 h, time 30 day
Summary of the method: (§5)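 ICR mice given 20 mg/kg/day orally for 30 days (n = 6), vehicle controls; mortality and clinical signs checked daily, then AST/ALT and creatinine, organ weights, haematology and H&E of heart, liver, spleen, lung, kidney.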

[17] = Nephrotoxicity in ICR mouse assessed as effect on creatinine level at 20 mg/kg, po measured for 30 days; assay type: toxicity, organism-based; settings: in vivo, 720 h, time 30 day; summary of the method: as §5
SNU-16 [18] = assay: Antitumor activity against human SNU-16 cells xenografted in BALB/c nude mouse assessed as reduction in ERK1/2 phosphorylation in tumor at 20 mg/kg, po measured at 4 hrs; assay type: functional, organism-based; summary of the method: as §1
[19] = Cmax in mouse at 3 mg/kg, iv measured at 0.083 to 24 hrs by LC-MS/MS analysis; settings: in vivo

- Activity [1]: Active
- Activity [3]: 70%
- Emax [4]: 80%
- Activity [5]: 90%
- Activity [6]: inactive
- inhibition [7]: 47%
- Activity [8]: 77%
- Activity [9]: 43%
- Activity [10]: inactive
- Activity [11]: Active
- half-life [12]: 58.2 min
- Cmax [19]: 655 ng/mL
Compound: COc1cc(OC)c(Cl)c(NC(=O)N(C)c2cc(Nc3ccc(N4CCN(C(=O)C5CCN(c6ccc7c(c6)C(=O)N(C6CCC(=O)NC6=O)C7=O)CC5)CC4)cc3)ncn2)c1Cl (centres undefined)
- Activity (SNU-16 [2]): Active
- Activity [13]: Non-Toxic
- Activity [14]: Non-Toxic
- Activity [15]: Non-Toxic
- Activity [16]: Non-Toxic
- Activity [17]: Non-Toxic
- Activity (SNU-16 [18]): Active
